Compound activity as filed in PubChem.
NLRP3 yeast inh: NALP3 inflammasome inhibitors in reconstituted yeast, primary screen, luminescence, uHTS. Yeast reconstituted NLRP3/ASC/caspase-1, beta-gal luminescence, 24 h. 330,000 compounds, 0.39% hits. inhibition, % at 10 µM. AID 2825, 2010;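 active means inhibition of 50% or more; inactive means inhibition below 50%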
PolyA inh: polyadenylation inhibitors in yeast reporter cells, primary screen, luminescence, S. cerevisiae; S. cerevisiae SKY197-pL101 polyadenylation reporter, beta-gal luminescence; efflux-impaired pdr1/pdr3 knockout yeast; score 100 = 6 SD above DMSO; activity score, % at 12 µM; 300,000 compounds, 0.02% hits; AID 1875, 2009;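 active means lowest replicate activity score at least 50, where 100 means six control SD above control mean; inconclusive means lowest score under 50 but half or more replicates reach 50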;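 further: yeast exposed to compound for 9 h at 30 °C; higher score means more reporter readthrough which indicates perturbed polyadenylation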
Arrestin-AP2 inh: inhibitors of beta-arrestin/AP2 binding, primary screen, biochemical, GPCR trafficking, flow cytometry | inhibition, % at 10 µM | FITC-arrestin peptide / GST-AP2 beads; AP2 beta2 appendage carries R879A mutation | beta-arrestin 1 C-terminal peptide binding to AP2 beta2-adaptin appendage (human) | 340,000 compounds, 0.31% hits;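 active means inhibition above a set limit, near 3 SD of compounds lacking own fluorescence, cut at about 54% in these data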
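Material – AP2 appendage R879A on GSH beads · Buffer or medium – PBS with 0.05% Tween 20 and 0.1% BSA · Probe or stimulus – fluorescein-tagged arrestin peptide at 50 nM final · Incubation – compound with beads 12 min RT, then probe 1 h RT · Detection – high-throughput flow cytometry of beads, ex 488, em 535 nm · Evaluation – percent response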
NALP1 inh: NALP1 inflammasome inhibitors in reconstituted yeast, colorimetric, S. cerevisiae, triplicate retest; inhibition, % at 10 µM; 280,000 compounds, 0.61% hits; AID 2071, 2009; S. cerevisiae NALP1/ASC/caspase-1 growth, X-gal OD620, 72 h; in the data active means inhibition mostly above about 24%, no sharp cut-off; inactive means mostly below about 32%
Pemphigus Ab inh: inhibitors of pemphigus antibody binding to DSG3, primary screen, biochemical, bead-based, flow cytometry, scFv-GFP; Desmoglein-3 (Homo sapiens), P32926; DSG3-coupled beads, scFv-anti-DSG3-GFP binding; stronger effect = lower value; binding (percent of control), % at 10 µM; 310,000 compounds, 0.48% hits; AID 588358, 2011;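 active means binding more than 3 SD below its plate's average and above zero; inconclusive means below that plate limit but binding exactly zero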
Target sequence (P32926 whole entry, looked up): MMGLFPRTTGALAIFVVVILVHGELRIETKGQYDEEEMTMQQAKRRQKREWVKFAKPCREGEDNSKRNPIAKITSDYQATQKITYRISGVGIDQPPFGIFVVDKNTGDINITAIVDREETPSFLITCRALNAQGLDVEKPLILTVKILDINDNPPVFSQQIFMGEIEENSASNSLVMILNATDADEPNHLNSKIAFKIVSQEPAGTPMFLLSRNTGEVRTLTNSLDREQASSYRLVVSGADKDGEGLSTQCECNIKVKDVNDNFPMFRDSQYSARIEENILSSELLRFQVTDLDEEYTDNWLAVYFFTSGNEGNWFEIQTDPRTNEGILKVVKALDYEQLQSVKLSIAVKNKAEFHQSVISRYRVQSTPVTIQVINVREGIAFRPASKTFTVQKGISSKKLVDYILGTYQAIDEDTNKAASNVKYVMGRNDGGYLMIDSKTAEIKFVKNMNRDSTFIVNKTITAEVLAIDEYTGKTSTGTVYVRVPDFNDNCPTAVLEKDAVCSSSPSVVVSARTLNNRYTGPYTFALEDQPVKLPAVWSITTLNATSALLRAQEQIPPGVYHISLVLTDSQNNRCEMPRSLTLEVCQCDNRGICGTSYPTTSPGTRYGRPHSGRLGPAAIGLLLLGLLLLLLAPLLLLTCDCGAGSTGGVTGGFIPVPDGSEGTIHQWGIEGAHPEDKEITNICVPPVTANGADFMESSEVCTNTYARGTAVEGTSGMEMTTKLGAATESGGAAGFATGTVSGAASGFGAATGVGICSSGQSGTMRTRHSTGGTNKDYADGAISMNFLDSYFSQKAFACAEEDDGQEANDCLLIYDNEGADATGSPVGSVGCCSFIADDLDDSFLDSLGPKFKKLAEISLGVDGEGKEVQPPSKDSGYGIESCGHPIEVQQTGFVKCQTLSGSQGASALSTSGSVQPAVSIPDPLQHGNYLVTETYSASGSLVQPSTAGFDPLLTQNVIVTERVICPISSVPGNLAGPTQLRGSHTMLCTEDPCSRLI
ALR H2O2 inh: inhibitors of human ALR sulfhydryl oxidase, primary screen, biochemical, H2O2 detection, HRP-luminol luminescence, single point. FAD-linked sulfhydryl oxidase ALR (Homo sapiens), P55789. purified ALR, DTT oxidation. inhibition, % (no concentration beside the values). 290,000 compounds, 3.8% hits;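 active means mean replicate inhibition above about 79%, with every replicate also reaching it, limit read from the data; inconclusive means only one of the two criteria met; inactive means mean below limit and not every replicate reaching it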
Numbers stand for hits; - = inactive; ? = inconclusive; . = no result shown. Rows were chosen to be rich in hits. Some 4.6% of all compounds tested hit in one or more screens of this group.

SMILES	NLRP3 yeast inh	PolyA inh	Arrestin-AP2 inh	NALP1 inh	Pemphigus Ab inh	ALR H2O2 inh
CC1CN(C2CCCCC2)C(=O)NC1=O (configuration not stated)	.	.	-	.	-	.
CCSc1nnc(Cc2cc(=O)[nH]c(=O)[nH]2)n1-c1cc(C)ccc1C	-	-	-	28.2	-	-
CC1=C(C(=O)N2CCN(c3cc(C)ccc3C)CC2)C2(CCCCC2)OC1=O	-	-	-	-	-	87
CN(CC(=O)NCc1cccnc1)S(=O)(=O)c1ccc2c(c1)c(=O)n(C)c(=O)n2C	-	-	-	43.5	-	-
Cc1nnc(SCC(=O)Nc2ccc(N3CCOCC3)cc2)n1-c1ccccc1	-	-	-	-	-	.
Cn1c(SCc2ccc(C#N)cc2Cl)nc2ccccc21	-	-	-	-	-	95.9
N#Cc1c(-c2cccc(Cl)c2)[nH]c(=S)[nH]c1=O	-	-	-	-	-	80
Cc1cc(Br)ccc1NCc1ccccn1	-	-	-	-	-	98.4
COc1ccc(-c2csc(NC(=O)CSc3nc(C)cs3)n2)cc1	-	-	-	.	-	-
Cc1nn(-c2ccccc2)c2[nH]c(=O)cc(C(F)(F)F)c12	-	-	-	38	-	-
Oc1ccc2c(c1)oc1cc(O)ccc12	-	-	-	-	-	98.8
CCCCNC(=O)Nc1ncn[nH]1	-	-	-	40	-	-
Cc1nc(C)c(C(=O)OCC(=O)NCc2ccccc2)s1	-	.	-	.	.	-
O=C(NCc1ccccn1)C1CCCN(S(=O)(=O)c2cccc3nsnc23)C1 (configuration not stated)	-	-	-	31.8	-	-
CO[C@H](C(=O)N(C)C[C@@H]1OCc2ccccc2-c2c(n(C)c3ccccc23)C(=O)N([C@H](C)CO)C[C@@H]1C)c1ccccc1	.	.	.	.	-	.
CC1CCCN(c2sc(S(C)(=O)=O)nc2S(=O)(=O)c2ccc(Cl)cc2)C1 (configuration not stated)	-	-	-	-	-	-
CC(C)(C)c1ccc(C(=O)N2CCC(C(=O)NC3CCCCCC3)CC2)cc1	-	-	-	-	.	.
C=CCn1c(C)nnc1SCC(=O)Nc1nccs1	-	-	-	-	-	-
CC(C)Cc1nnc(NC(=O)CCC(=O)NC2CCCCCCC2)s1	-	-	-	-	-	-
Cc1ccc(C(=O)NCC(=O)OCCCOC(=O)CNC(=O)c2ccc(C)c(C)c2)cc1C	-	.	-	.	-	.
CCOC(=S)SCC(=O)Nc1nc(-c2ccccc2)cs1	-	-	-	-	-	99
Cc1c(C)c2ccc(OCC(=O)NCCCN3CCCC3=O)cc2oc1=O	-	-	-	-	-	-
O=C(Nc1ccccc1N1CCCC1)C1CCN(C(=O)c2ccc(F)cc2)CC1	-	-	-	.	-	98.1
COc1ccc(C2Nc3ccccc3NC3=C2C(=O)CC(C)(C)C3)cc1OC (configuration not stated)	-	-	-	-	-	-
COC(=O)/C=C1/S/C(=N/NC(=O)c2ccccc2OC)NC1=O	-	-	-	-	-	96.6
SMILES	NLRP3 yeast inh	PolyA inh	Arrestin-AP2 inh	NALP1 inh	Pemphigus Ab inh	ALR H2O2 inh
COCCNC(=S)N(CCc1c(C)[nH]c2ccccc12)Cc1ccco1	-	-	-	-	-	87.1
CCOc1ccc(NC2c3ccccc3C(=O)N2Cc2ccco2)cc1 (configuration not stated)	-	-	-	-	-	98.2
CCN(CC)S(=O)(=O)c1ccc(O)c(C(=O)OCC(=O)N2CCCc3ccccc32)c1	.	.	.	.	-	.
CCc1ccc(OCC(=O)Nc2cccc3nsnc23)cc1	-	-	-	-	-	-
O=C(O)c1cc(-c2ccco2)nn1-c1ccc(Cl)cc1	.	-	-	-	-	.
Cc1c(NC(=O)c2cccnc2Cl)c(=O)n(-c2ccccc2)n1C	-	-	-	-	-	-
CC(C)NC(=O)N(C)C[C@@H]1Oc2c(NC(=O)C3CCOCC3)cccc2C(=O)N([C@@H](C)CO)C[C@H]1C	-	.	-	.	-	-
O=C(c1cc(-c2ccc(O)cc2)on1)N1CCCC1	-	-	-	-	-	99
O=C1NN(c2cccc(Br)c2)C(=O)/C1=C/c1ccc(-c2cc([N+](=O)[O-])ccc2O)o1	-	-	-	.	82	-
CCc1ccccc1N(CC(=O)O)S(C)(=O)=O	-	-	-	-	-	-
COc1ccc(Nc2nc(N)c3ccccc3n2)c(OC)c1	-	-	-	-	-	84
CN(C)CCCNS(=O)(=O)c1ccc(Cl)s1	-	-	-	29.9	-	-
Cc1nc(SCC(=O)Nc2c(C)n(C)n(-c3ccccc3)c2=O)c(C#N)c(C)c1C	-	.	-	.	-	.
O=C(CSc1nnc(SCc2cccc3ccccc23)s1)Nc1ccc(C(=O)O)cc1	-	-	-	-	-	98
O=C(O)/C=C\C(=O)Nc1ccc(N2CCN(c3ccc(F)cc3)CC2)cc1	-	-	-	-	-	98
COc1ccccc1-c1cn[nH]c1-c1ccc(OCC(=O)NN)cc1O	-	-	-	-	-	95
Cn1ccnc1SCC(=O)c1ccc2ccccc2c1	-	-	-	-	-	99.2
N#Cc1c(SCC(=O)Nc2cccc(C(F)(F)F)c2)sc2c(O)cc(=O)[nH]c12	-	-	-	-	-	99
O=C(O)CCn1cc(C2CC(c3ccccc3)=NN2c2ccccc2)c(-c2ccccc2)n1 (configuration not stated)	-	-	-	-	-	98.8
CC(NC(=O)c1ccccc1)C(=O)NNC(=O)c1ccccc1Cl (configuration not stated)	-	.	-	.	.	-
O=C(O)c1ccc(C(=O)c2cc([N+](=O)[O-])cc([N+](=O)[O-])c2)cc1	.	.	-	.	-	.
